Three compounds from ChEMBL document CHEMBL1811834, “Synthesis and antimalarial activity of new heterocyclic hybrids based on chloroquine and thiazolidinone scaffolds” (Bioorg Med Chem, 2011) can be followed below.

In data set [1] the test system is J774. The data set can be described thus: Cytotoxicity against mouse macrophage J774 cells at 23 uM after 24 hrs by MTT assay. Conditions: j774, 24 h. The class given is cell-based. (In general: Tetrazolium assays rely on reduction of a dye to a coloured formazan, in cell work by metabolically active cells.)
Data set [2] in a line: Inhibition of beta-hematine formation after 18 to 24 hrs by ferriprotoporphyrin 9 biomineralization inhibition test. The class given is functional. Put shortly:
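Haemin chloride (0.5 mg/mL, freshly dissolved in DMSO) was mixed with 10 mg/mL compound solution or solvent in 0.5 M sodium acetate pH 4.4 and incubated 18–24 h at 37 °C. IC₅₀ is the mean of two experiments in triplicate.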

The subject of data set [3] is HepG2. The data set can be described thus: Cytotoxicity against human HepG2 cells at 23 uM after 24 hrs by MTT assay. In kind it is cell-based. The following applies: hepg2, 24 h.
Data set [4] deals with Plasmodium falciparum. The data set is described as follows: Antimalarial activity against erythrocytic stage multidrug-resistant Plasmodium falciparum Dd2 after 48 hrs by fluorescence spectrophotometer. The class given is functional, organism-based. The following applies: Dd2, 48 h.
For data set [5], the system named is Plasmodium falciparum. The data set is described as follows: Antimalarial activity against erythrocytic stage chloroquine-sensitive Plasmodium falciparum 3D7 after 48 hrs by fluorescence spectrophotometer. In kind it is functional, organism-based. Conditions: 3D7, 48 h.
Data set [6] has as its system HepG2. The data set is described as follows: Cytotoxicity against human HepG2 cells at 37 uM after 24 hrs by MTT assay. The class given is cell-based. The following applies: hepg2, 24 h. Put shortly:
(§1)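 5 × 10⁴ cells/well were exposed to compound for 24 h. Medium was then removed and MTT (0.4 mg/mL in PBS) added for 1 h. Crystals were dissolved in DMSO and read at 595 nm. % toxicity = (OD control − OD compound)/OD control × 100.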

The test system of the next data set is Plasmodium berghei. The data set can be described thus: Antimalarial activity against Plasmodium berghei str. ANKA infected in NMRI mouse at 10 mg/kg/day, ip for three days measured on day 4 by Giemsa staining. In kind it is functional. The following applies: route intraperitoneal. Summed up: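 NMRI male mice (20 ± 2 g, groups of five) inoculated on day 0 with 2 × 10⁷ RBCs infected with P. berghei ANKA erythrocytic stages. Two hours later, i.p. dosing at 10 mg/kg/day in DMSO, continued days 1–3.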

The test system of data set [7] is J774. The data set is described as follows: Cytotoxicity against mouse macrophage J774 cells at 37 uM after 24 hrs by MTT assay. In kind it is cell-based. Conditions: j774, 24 h. Put shortly:
as §1

Data set [8] deals with J774. The data set can be described thus: Cytotoxicity against mouse macrophage J774 cells at 19 uM after 24 hrs by MTT assay. In kind it is cell-based. The following applies: j774, 24 h. Put shortly:
as §1

For data set [9], the system named is HepG2. The data set is described as follows: Cytotoxicity against human HepG2 cells at 19 uM after 24 hrs by MTT assay. The class given is cell-based. The following applies: hepg2, 24 h. Summed up:
as §1

One may read the IC50 as the point on the concentration scale where inhibition reaches its midpoint. Read a high IC50 as lower potency. Take `O=C1CSC(c2ccc3c(c2)OCO3)N1CCNc1ccnc2cc(Cl)ccc12` (stereo not given): the Activity with J774 [1] is 47.93%; with HepG2 [3] it was 25.53%. The IC50 in [2] came out at 58400 nM; in the data set with Plasmodium falciparum [4], 750 nM; in the data set with Plasmodium falciparum [5], 510 nM.

By inhibition in vivo is commonly meant the percentage by which the read-out fell short of the control. Read a low inhibition in vivo as a weak effect. `Clc1ccc2c(NCc3ccccc3)ccnc2c1`: the IC50 was 46500 nM in data set [2], 330 nM in the data set on Plasmodium falciparum [4] and 300 nM in the data set with Plasmodium falciparum [5]. The figures for the Activity in the data set on HepG2 [6] and with J774 [7] were 46.58% and 0%, respectively. This compound also registered an inhibition in vivo at 10 mg/kg/day in the data set on Plasmodium berghei of 25%.

In the case of `CCN(CC)CCCC(C)Nc1ccnc2cc(Cl)ccc12` (stereo not given) [CHLOROQUINE], the Activity in the data set on J774 [8] and in the data set with HepG2 [9] was 0% throughout. The same compound showed an IC50 in data set [2] of 22300 nM. Besides, in the data set on Plasmodium berghei, the inhibition in vivo at 10 mg/kg/day stood at 100%.
